# Source: paper PMC8109618 (Bioorganic & medicinal chemistry, 2020)
# Legend:
# hFXIa–DEGR = hFXIa–DEGR (Homo sapiens, UniProt P03951); assay: Fluorescence titration of active site dansylated hFXIa; type: binding
# hFXIa [1] = biological target: T1, hFXIa (Homo sapiens, UniProt P03951); type: biochemical
# Outline: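 Human plasma FXIa. The initial rate of S-2366 ([…]) hydrolysis was taken from the linear A405 rise, with under 10% substrate consumed. S-2366 was varied from 0.03 to 2 mM at a fixed test compound concentration. Buffer was 50 mM Tris-HCl pH 7.4 with 150 mM NaCl, 0.1% PEG8000 and 0.02% Tween80, at 37 °C. KM and VMAX came from a nonlinear hyperbolic Michaelis–Menten fit.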
# hFXIa [2] = biological target: T1, hFXIa; assay: Analytical ultracentrifugation of hFXIa–inhibitor complex; settings: 100 μM inhibitor, 20 °C; dimeric form, same as hFXIa alone
# trypsin = biological target: T2, trypsin (Bos taurus, UniProt P00760); assay: Direct inhibition of trypsin, chromogenic substrate; type: biochemical, bovine; settings: not shown
# T2 sequence (P00760 24-246): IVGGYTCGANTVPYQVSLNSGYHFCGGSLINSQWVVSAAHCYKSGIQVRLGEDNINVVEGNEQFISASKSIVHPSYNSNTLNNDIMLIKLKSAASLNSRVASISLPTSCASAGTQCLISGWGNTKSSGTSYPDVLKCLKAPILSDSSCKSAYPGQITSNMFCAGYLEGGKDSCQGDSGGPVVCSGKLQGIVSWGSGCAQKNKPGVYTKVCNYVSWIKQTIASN
# Outline: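 Bovine trypsin was held as stock in 50 mM Tris-HCl, pH 7.4, 150 mM NaCl, 0.1% PEG8000, 0.02% Tween80. The assay used 2.5 ng/ml enzyme with 80 μM S-2222 (in-well) at 37 °C, pH 7.4. Percent inhibition was calculated from the ratio of activity with versus without test compound.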
# FXa = FXa (Homo sapiens, UniProt P00742); assay: Direct inhibition of FXa, chromogenic substrate; type: biochemical; settings: not shown
# Outline: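 Human plasma FXa was held as stock in 20 mM Tris-HCl, pH 7.4, 100 mM NaCl, 2.5 mM CaCl2, 0.1% PEG8000, 0.02% Tween80. […] Percent inhibition came from the ratio of proteolytic activity with versus without test compound.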
# hFXIa [3] = biological target: T1, hFXIa; assay: Direct inhibition of hFXIa, chromogenic substrate; type: biochemical; settings: for selectivity for hFXIa over FXa and trypsin: based on inhibition at >200 μM
# T1 sequence (P03951 388-625 limits assumed): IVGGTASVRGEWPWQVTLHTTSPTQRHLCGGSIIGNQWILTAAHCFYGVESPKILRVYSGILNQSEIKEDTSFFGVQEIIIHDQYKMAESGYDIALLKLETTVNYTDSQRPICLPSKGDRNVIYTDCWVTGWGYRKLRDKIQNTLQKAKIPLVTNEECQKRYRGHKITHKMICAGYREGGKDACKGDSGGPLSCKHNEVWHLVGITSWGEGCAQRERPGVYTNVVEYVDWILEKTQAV
# T1 sequence (P03951 19-387 partner limits assumed): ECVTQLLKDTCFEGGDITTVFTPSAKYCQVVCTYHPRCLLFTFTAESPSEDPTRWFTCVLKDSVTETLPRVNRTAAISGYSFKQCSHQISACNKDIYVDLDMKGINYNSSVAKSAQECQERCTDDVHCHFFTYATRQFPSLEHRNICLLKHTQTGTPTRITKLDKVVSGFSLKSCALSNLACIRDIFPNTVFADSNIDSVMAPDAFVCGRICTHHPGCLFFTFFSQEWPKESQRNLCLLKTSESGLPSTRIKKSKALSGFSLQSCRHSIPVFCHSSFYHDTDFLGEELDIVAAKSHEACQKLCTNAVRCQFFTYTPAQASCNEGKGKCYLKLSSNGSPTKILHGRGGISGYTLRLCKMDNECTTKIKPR
# Sequence of hFXIa–DEGR (P03951 388-625 limits assumed): as the sequence (P03951 388-625 limits assumed) above
# Sequence of hFXIa–DEGR (P03951 19-387 partner limits assumed): as the sequence (P03951 19-387 partner limits assumed) above
# Sequence of FXa (P00742 235-488 limits assumed): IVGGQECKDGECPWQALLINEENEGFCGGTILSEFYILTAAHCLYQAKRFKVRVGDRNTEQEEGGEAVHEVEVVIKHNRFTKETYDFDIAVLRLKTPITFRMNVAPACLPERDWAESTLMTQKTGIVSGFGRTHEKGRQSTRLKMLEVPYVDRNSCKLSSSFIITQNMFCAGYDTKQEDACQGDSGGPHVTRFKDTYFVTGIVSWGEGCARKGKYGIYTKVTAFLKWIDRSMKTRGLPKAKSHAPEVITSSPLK
# Sequence of FXa (P00742 41-179 partner limits assumed): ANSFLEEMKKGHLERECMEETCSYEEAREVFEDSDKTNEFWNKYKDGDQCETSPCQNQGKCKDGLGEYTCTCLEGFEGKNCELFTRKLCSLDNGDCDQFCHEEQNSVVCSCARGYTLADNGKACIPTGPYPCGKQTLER
SMILES,concentration at which trypsin is inhibited (trypsin) [µM],concentration at which FXa is inhibited (FXa) [µM],selectivity for hFXIa over FXa and trypsin (hFXIa [3]) [fold],further results
O=c1c2ccccc2nc(-c2ccc(OS(=O)(=O)[O-])cc2)n1CCCCCCCCCn1c(-c2ccc(OS(=O)(=O)[O-])cc2)nc2ccccc2c1=O.[Na+].[Na+] [Inhibitor 19S],,,,"n (Hill coefficient) (hFXIa–DEGR; 250 nM FXIa–DEGR, pH 7.4, 37 °C): 5.0±0.4; mechanism of inhibition (hFXIa [1]; KM invariant, VMAX decreased): non-competitive; VMAX (hFXIa [1]; at 120 μM inhibitor, pH 7.4, 37 °C): 9.7±0.37 mAU/min; sedimentation coefficient s of hFXIa–inhibitor complex (hFXIa [2]): 6.6 S"
O=c1c2ccccc2nc(-c2ccc(OS(=O)(=O)[O-])cc2)n1CCCCCCCCCCn1c(-c2ccc(OS(=O)(=O)[O-])cc2)nc2ccccc2c1=O.[Na+].[Na+] [Inhibitor 20S],> 200,> 200,> 25,
O=c1c2ccccc2nc(-c2ccc(OS(=O)(=O)[O-])cc2)n1CCCCCn1c(-c2ccc(OS(=O)(=O)[O-])cc2)nc2ccccc2c1=O.[Na+].[Na+] [Inhibitor 11S],,,,increase in potency as compared to the monomeric fragment (hFXIa [3]; IC50 ratio vs monomer 2S): ~ 7 fold
O=c1[nH]c(-c2ccc(OS(=O)(=O)[O-])cc2)nc2ccccc12.[Na+] [Inhibitor 2S],,,,"fold higher KD than the next compound (hFXIa–DEGR; 2S vs 18S, 18S vs 19S): ~ 3.2 fold"
O=c1c2ccccc2nc(-c2ccc(OS(=O)(=O)[O-])cc2)n1CCCCCCCCCCCn1c(-c2ccc(OS(=O)(=O)[O-])cc2)nc2ccccc2c1=O.[Na+].[Na+] [Inhibitor 21S],> 200,> 200,> 25,
